Test results published in paper PMC5920785 (Bioorganic & medicinal chemistry, 2017).

Columns and labels:
[1] = system: SK-N-SH neuroblastoma cells; assay: Cell viability assay; assay type: cell-based, human; settings: MTS; for effect on viability of SK-N-SH cells: highest concentration tested (1 μM), 24 h exposure
In short: (§1)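 Cells plated overnight in RPMI with 10% heat-inactivated FBS, penicillin (100 U/ml) and streptomycin (100 μg/ml), at 37 °C in humidified 5% CO2. […] MTS read-out by absorbance at 490 nm. Two experiments, each in triplicate wells (n=6); viability averaged relative to untreated cells.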

[2] = system: MYCN2 neuroblastoma cells; assay: Cell viability assay; assay type: cell-based, human; settings: MTS; for effect on viability of MYCN2 cells: highest concentration tested (1 μM), 24 h exposure
In short: as §1

[3] = biological target: immunoproteasome T-L (β2) (Homo sapiens, UniProt P40306+P49720); assay: In vitro proteasome activity assay, immunoproteasome T-L activity; assay type: biochemical
[4] = biological target: immunoproteasome CT-L (β5) (Homo sapiens, UniProt P20618+P28062); assay: In vitro proteasome activity assay, immunoproteasome CT-L activity; assay type: biochemical; settings: for effect on CT-L activity of the immunoproteasome: at ≤10 μM; for change of CT-L activity of the immunoproteasome on inhibition of T-L activity: Fig. S1
[5] = biological target: 20S constitutive proteasome C-L (β1) (Homo sapiens, UniProt P28072+Q99436); assay: In vitro proteasome activity assay, constitutive proteasome C-L activity; assay type: biochemical
[6] = biological target: immunoproteasome C-L (β1) (Homo sapiens, UniProt P28065); assay: In vitro proteasome activity assay, immunoproteasome C-L activity; assay type: biochemical; settings: for effect on C-L activity of the immunoproteasome: at ≤10 μM
[7] = biological target: 20S constitutive proteasome T-L (β2) (Homo sapiens, UniProt P49720+Q99436); assay: In vitro proteasome activity assay, constitutive proteasome T-L activity; assay type: biochemical
[8] = biological target: 20S constitutive proteasome CT-L (β5) (Homo sapiens, UniProt P20618+P28074); assay: In vitro proteasome activity assay, constitutive proteasome CT-L activity; assay type: biochemical
[9] = system: SK-N-Be(2)c neuroblastoma cells; assay: Cell viability assay; assay type: cell-based, human; settings: highest concentration tested (1 μM), 24 h exposure, MTS
In short: as §1

Ki [3] [µM]	Ki [4] [µM]	effect on CT-L activity of the immunoproteasome [4]	Ki [5] [µM]	Ki [6] [µM]	effect on C-L activity of the immunoproteasome [6]	Ki [7] [µM]	Ki [8] [µM]	change of CT-L activity of the immunoproteasome on inhibition of T-L activity [4]	Compound	cytotoxic effect in SK-N-SH cells ([1]; at 0.1–1 μM, 24 h)	cytotoxic effect in MYCN2 cells ([2]; at 0.1–1 μM, 24 h)	effect on viability of SK-N-Be(2)c cells [9]	effect on viability of SK-N-SH cells [1]	effect on viability of MYCN2 cells [2]
–	–	–	–	–	–	–	–	–	CC(C)C[C@H](NC(=O)[C@H](Cc1ccccc1)NC(=O)c1cnccn1)B(O)O [BTZ, bortezomib, reference compound]	strong cytotoxic effects	strong cytotoxic effects	–	–	–
1.39	> 10	no effect	> 10	> 10	no effect	1.76	0.28	–	CCCCCCCCCCCCNC(=O)N[C@H](C(=O)N[C@H]1CSCCNC(=O)/C=C/[C@H](C)NC1=O)C(C)C [Compound 1, (S)-2-(3-Dodecylureido)-3-methyl-N-((8S,11R,E)-8-methyl-5,10-dioxo-1-thia-4,9-diazacyclododec-6-en-11-yl)butanamide]	–	–	–	–	–
0.74	> 10	no effect	> 10	> 10	no effect	1.07	0.91	stimulate the CT-L activity	CC(C)Cc1ccc([C@H](C)C(=O)N[C@H](C(=O)N[C@H]2CSCCNC(=O)/C=C/[C@H](C)NC2=O)C(C)C)cc1 [Compound 5, (S)-2-((S)-2-(4-Isobutylphenyl)propanamido)-3-methyl-N-((8S,11R,E)-8-methyl-5,10-dioxo-1-thia-4,9-diazacyclododec-6-en-11-yl)butanamide]	–	–	minimal effects	minimal effects	minimal effects
0.75	> 10	no effect	> 10	> 10	no effect	0.92	1.22	stimulate the CT-L activity	CC(C)[C@H](NC(=O)c1cnccn1)C(=O)N[C@H]1CSCCNC(=O)/C=C/[C@H](C)NC1=O [Compound 6, N-((S)-3-Methyl-1-(((8S,11R,E)-8-methyl-5,10-dioxo-1-thia-4,9-diazacyclododec-6-en-11-yl)amino)-1-oxobutan-2-yl)pyrazine-2-carboxamide]	–	–	minimal effects	minimal effects	minimal effects
